Assay outcomes as filed in PubChem.
MrgX1 antagonist: antagonists of human MrgX1 receptor. B-score at 10 µM. MRGX1-HEK293 calcium flux, Fluo-4, BAM8-22 antagonism; active compounds read low. AID 588676. Q96LB2. 310,000 tested, 1.3% active;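 active means calcium-response B-score plate-corrected more than 3 library SD below zero, starting fluorescence within 5 deviations, no agonist response on first addition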;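 further: peak minus trough fluorescence over baseline after final BAM8-22 challenge near maximal dose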
Target sequence (Q96LB2 whole entry, looked up): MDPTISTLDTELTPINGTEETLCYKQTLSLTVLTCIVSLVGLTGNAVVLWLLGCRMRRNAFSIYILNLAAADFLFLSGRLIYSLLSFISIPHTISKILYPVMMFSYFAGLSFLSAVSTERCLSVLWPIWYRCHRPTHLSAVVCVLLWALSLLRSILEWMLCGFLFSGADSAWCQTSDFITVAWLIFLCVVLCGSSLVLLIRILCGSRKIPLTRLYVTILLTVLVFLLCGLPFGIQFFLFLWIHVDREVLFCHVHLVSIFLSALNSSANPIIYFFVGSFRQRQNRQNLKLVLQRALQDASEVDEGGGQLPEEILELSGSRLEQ
MrgX1 allo act: human MrgX1 positive allosteric modulation, primary screen. MrgX1-HEK293, Fluo-4 calcium flux, FDSS; active compounds read high. 310,000 tested, 0.63% active. B-score at 10 µM. Q96LB2;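 active means plate-corrected calcium response at least 3 library SD above typical, normal starting fluorescence, not activating the receptor alone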;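 further: compound read alongside a low EC10 to EC30 dose of BAM8-22 agonist; peak minus trough fluorescence over baseline measured at the second addition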
RGS4 block: human RGS4 inhibition; HEK293 M3R/RGS4 inducible, Fluo-4 calcium flux; active compounds read high; triggered by carbachol at its EC20; 310,000 tested, 0.45% active; P49798; B-score at 10 µM;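 active means B-score, a plate-corrected calcium signal, over three deviations above library mean, with baseline fluorescence within five deviations of library mean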;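 further: RGS4 expression induced by doxycycline in cells with stable M3 receptor; B-score is computed from the integrated fluorescence ratio over baseline after carbachol; higher B-score means a larger calcium signal and so more RGS4 inhibition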
Target sequence (P49798 whole entry, looked up): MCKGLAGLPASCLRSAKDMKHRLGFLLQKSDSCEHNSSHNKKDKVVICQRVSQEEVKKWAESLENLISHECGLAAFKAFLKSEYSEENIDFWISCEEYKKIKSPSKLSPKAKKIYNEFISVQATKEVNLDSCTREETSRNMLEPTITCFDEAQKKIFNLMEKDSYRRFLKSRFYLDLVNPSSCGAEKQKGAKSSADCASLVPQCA
RGS4 pot: potentiators or activators of RGS4; AID 463111; B-score at 10 µM; 310,000 tested, 0.92% active; HEK293 M3R/inducible RGS4, carbachol calcium flux Fluo4; active compounds read low;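 active means B-score of the integrated calcium signal more than 4 SD below the library mean, with starting fluorescence not abnormally high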;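 further: negative B-score means reduced calcium response which marks RGS4 activation or potentiation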
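Assay system: HEK293 FlpIn-TREx cells, stable M3R, doxycycline-inducible RGS4 / Probe or stimulus: carbachol, ECmax concentration / Times: overnight RGS4 induction, 30 min dye load 37 °C, 20 min compound RT / Signal: kinetic calcium fluorescence imaging with Fluo4-AM dye, 2 µM / Measure: Agonist-evoked peak-minus-minimum fluorescence over baseline, integrated ratio, B score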
MrgX1 ag: activates human MrgX1 receptor signaling; B-score at 10 µM; Q96LB2; AID 588627; MrgX1-HEK293 cells, Fluo-4 calcium fluorescence, agonist mode; active compounds read high; 310,000 tested, 0.44% active;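 active means calcium response B-score plate-corrected fluorescence ratio at least 3 library SD, with starting fluorescence B-score inside 5 SD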
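Material – MrgX1-expressing HEK293 cells · Input – 15,000 cells seeded per well · Dosing – compound as first of three additions · Times – overnight seeding, then 1 h dark dye loading · Measured by – kinetic Fluo-4 NW fluorescence of intracellular calcium · Read-out – B-scored fluorescence response ratio · Benchmarks – positive and negative control wells on each plate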
RGS4 inh valid: RGS4 inhibitor validation. shares compounds with RGS4 block. HEK293 M3R/RGS4, carbachol calcium Fluo-4 fluorescence; carbachol added at its EC20; 0 = buffer wells, 100 = carbachol control. calcium response, % at 10 µM. 1,700 tested, 65% active;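 active means duplicate-averaged calcium response above the buffer-only control mean plus 5 SD of those controls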;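 further: integrated fluorescence ratio F max minus min over baseline F0; higher response in RGS4-induced cells means RGS4 inhibition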
M3R Ca ctr: non-induced cell nonspecific activity of RGS4 inhibitors | shares compounds with RGS4 block | HEK293 M3R non-induced, carbachol calcium Fluo-4; submaximal (EC20) carbachol stimulus; buffer wells 0%, carbachol control wells 100% | activity (percent), % at 10 µM | 1,900 tested, 20% active | AID 493000; call rule not given here;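 further: RGS4 induction absent so cells express M3R without RGS4; higher means more calcium signal and flags a non-specific hit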
RGS4 inh ctr2: second counter-screen for RGS4 inhibitors: non-induced cells without carbachol; shares compounds with RGS4 block; HEK293 M3R/RGS4 non-induced, Fluo-4 calcium, no carbachol; normalised: buffer wells 0%, carbachol wells 100%; calcium response (agonist-mode artifact), % at 10 µM; 1,900 tested, 22% active; AID 493001;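 active means duplicate-averaged calcium rise in uninduced cells above buffer wells' mean plus 5 SD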
Large screens that a line does not name were inactive (follow-up assays come after a bar, where shown). Rows were chosen to be rich in hits. Some 3.5% of all compounds tested hit in one or more screens of this group.

CCN(CC)CCOC(=O)c1cc(Cl)c(N)cc1OC	none (no result: RGS4 block, RGS4 pot)
CCC(C)NC(=O)C(=O)NCc1ccccn1 (centres undefined)	none
Cc1c(/C=N/NC(=O)CNc2ccccc2)c2ccccn2c1C(=O)c1ccccc1	none | RGS4 inh valid inactive | M3R Ca ctr inactive | RGS4 inh ctr2 16%
Cc1ccc(Cl)cc1N1CCN(C(=O)c2ccc(CS(=O)Cc3ccc(Cl)cc3)o2)CC1 (centres undefined)	none
COC(=O)c1cc(=O)n(Cc2ccco2)c(=Nc2ccc(F)cc2)s1	RGS4 block 6.07 | RGS4 inh valid 15.0% | M3R Ca ctr 44.5% | RGS4 inh ctr2 inactive
O=C(O)c1ccc(/C=C2/SC(=S)N(Cc3ccccc3)C2=O)cc1	none
O=[n+]1cc(-c2ccc(Cl)cc2)n([O-])c2c1CCC2	none
Cc1ccc(NC(=O)OCc2cc(-c3ccccc3)on2)cc1	none | RGS4 inh valid inactive | M3R Ca ctr inactive | RGS4 inh ctr2 inactive
CC(=O)Nc1ccc(NC(=O)COC(=O)/C(=C/c2ccccc2)n2nnnc2C)cc1	RGS4 block 6.4 | RGS4 inh valid 18% | M3R Ca ctr inactive | RGS4 inh ctr2 inactive
COc1ccc(CN2C(=O)/C(=C/c3ccncc3)SC2=S)cc1	RGS4 block 11 | RGS4 inh valid 25% | M3R Ca ctr inactive | RGS4 inh ctr2 22%
CC(=O)Nc1cccc(C(=O)/C=C/c2ccc(N(C)C)cc2)c1	MrgX1 ag 63 | RGS4 inh valid inactive | M3R Ca ctr inactive | RGS4 inh ctr2 156%
COC(=O)c1c(NC(=O)CC2SC(N)=NC2=O)sc2c1CCC(C)C2 (centres undefined)	none | M3R Ca ctr inactive | RGS4 inh ctr2 inactive
Cc1ccc(Cn2ncc3c(N4CCN(c5ccc(C)cc5)CC4)ncnc32)cc1	none
CC(NC(=O)/C(C#N)=C/c1ccc([N+](=O)[O-])o1)c1ccccc1 (centres undefined)	RGS4 block 6.24 | RGS4 inh valid 16.0% | M3R Ca ctr inactive | RGS4 inh ctr2 8.5%
O=C1ON=C(c2cccc([N+](=O)[O-])c2)/C1=C/c1ccc(O)cc1	RGS4 block 16 | RGS4 inh valid 44% | M3R Ca ctr inactive | RGS4 inh ctr2 29%
COc1cc(NC(=O)CCN2CC(C)OC(C)C2)cc(OC)c1 (centres undefined)	none
C=CC[N+]1(CC(=O)NCc2ccc(NC(C)=O)cc2)CCOCC1	none
CCN(CC)C(=O)N1c2ccccc2Sc2ccccc21	none
CC(=O)SC(C[N+](=O)[O-])c1cn(C(C)=O)c2ccccc12 (centres undefined)	RGS4 block 15.9, MrgX1 ag 39.1 | RGS4 inh valid 63.0% | M3R Ca ctr 29.0% | RGS4 inh ctr2 34.5%
N#Cc1ccccc1NC(=O)C1SC(=Nc2ccccc2)C(C(=O)Nc2ccc(Cl)cc2)=C1N (centres undefined)	RGS4 block 5.8 | RGS4 inh valid inactive | M3R Ca ctr inactive | RGS4 inh ctr2 inactive
CSc1ccc(C2(O)Cc3cccc[n+]3C2c2ccccc2)cc1 (centres undefined)	none
Cc1ccc[n+](C2C(c3ccc([N+](=O)[O-])cc3)C(C#N)=C([S-])NC2(O)C2CC2)c1 (centres undefined)	none
CCSc1nc2ccccc2n1C(=O)/C=C/c1ccc(OC)c(OC)c1	RGS4 block 10.6 | RGS4 inh valid 11.5% | M3R Ca ctr inactive | RGS4 inh ctr2 inactive
COc1ccccc1OCCOc1ccc(/C=C2\C(=N)N3N=C(S(C)(=O)=O)SC3=NC2=O)cc1	none
Cc1ccc(S(=O)(=O)N2CCC(=O)CC2)cc1	none
